STEP block: STEP phosphatase inhibitors, primary screen, biochemical, fluorescence intensity, uHTS; Tyrosine-protein phosphatase non-receptor type 5 (Homo sapiens), P54829; recombinant STEP, OMFP fluorogenic substrate; inhibition, % at 20 µM; actives 0.25% (n = 360,000);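 active means inhibition at 20 µM, scaled per plate between control wells, above about 37%, limit read from the data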
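Measure: Control-normalized % inhibition with plate pattern correction | Test system: STEP phosphatase, cell-free reaction | Medium: pH 6.0 Bis-Tris with DTT and Tween 20 | Technique: Fluorescence, 480/540 nm | Times: Reaction 20 min, ambient temperature | Doses: Single compound dose of 20 µM, 1% DMSO final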
LMPTP block: LMPTP phosphatase inhibitors, primary screen, biochemical, fluorescence intensity, uHTS; Low molecular weight phosphotyrosine protein phosphatase (Homo sapiens), P24666; recombinant LMPTP-A, OMFP fluorogenic substrate; inhibition, % at 20 µM; actives 0.22% (n = 360,000); AID 651560, 2012;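 active means compounds that cut the enzyme signal by at least half of the control window in the single-dose screen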
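material = LMPTP-A | quantity = 0.625 nM enzyme | reagent = OMFP substrate, 400 µM final | buffer or medium = Bis-Tris pH 6.0, DTT, detergent | detection = endpoint fluorescence intensity from OMFP dephosphorylation | dosing = single 20 µM dose | read-out basis = % inhibition relative to no-enzyme and uninhibited control wells | control set = no-enzyme and uninhibited controls | timing = 50 min at room temperature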
NadD block: inhibitors of S. aureus NadD, primary screen, biochemical, colorimetric, uHTS. actives 0.78% (n = 360,000). inhibition, % at 20 µM. purified NadD enzyme, colorimetric absorbance read-out. AID 602399, 2012. Nicotinate-nucleotide adenylyltransferase NadD (Staphylococcus aureus N315); in the data active means inhibition above about 26%
SUMO1-SIM PPI: modulators of SUMO1 protein-protein interactions, primary screen, biochemical, uHTS. Small ubiquitin-related modifier 1 (Homo sapiens), P63165. SUMO1 binding to a labelled peptide, TR-FRET, 1 h. inhibition, % at 20 µM. actives 0.33% (n = 360,000). AID 602429, 2012; in the data active means inhibition above about 37%
Scp1 inh: Scp-1 phosphatase inhibitors, primary screen, biochemical, colorimetric, uHTS. Carboxy-terminal domain RNA polymerase II polypeptide A small phosphatase 1 (Homo …. Recombinant Scp1, phosphopeptide, malachite green phosphate absorbance. inhibition, % at 20 µM. actives 0.88% (n = 340,000). AID 493091, 2011;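 active means inhibition above about 50% at 20 µM, limit read from the data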
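Material – SCP-1 phosphatase catalytic domain, residues 76-261 · Buffer or medium – Acidic Tris acetate buffer with magnesium and detergent · Also added – Phospho 17-mer peptide substrate · Compound – single 20 µM dose, 1% DMSO · Times – 45 min room-temperature reaction, 5 min colour, 30 min stabiliser · Technique – Phosphate-binding colour reagent, absorbance read at 630 nm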
DNMT1 inh: human DNMT1 methyltransferase inhibitors, primary screen, biochemical, molecular beacon, fluorescence, HinP1I cleavage, uHTS | DNA (cytosine-5)-methyltransferase 1 (Homo sapiens), P26358 | inhibition (reported as % activation of signal), % at 10 µM | actives 0.83% (n = 360,000) | AID 588458, 2011; in the data active means inhibition above about 50%
Target sequence (P26358 504-1616 limits assumed): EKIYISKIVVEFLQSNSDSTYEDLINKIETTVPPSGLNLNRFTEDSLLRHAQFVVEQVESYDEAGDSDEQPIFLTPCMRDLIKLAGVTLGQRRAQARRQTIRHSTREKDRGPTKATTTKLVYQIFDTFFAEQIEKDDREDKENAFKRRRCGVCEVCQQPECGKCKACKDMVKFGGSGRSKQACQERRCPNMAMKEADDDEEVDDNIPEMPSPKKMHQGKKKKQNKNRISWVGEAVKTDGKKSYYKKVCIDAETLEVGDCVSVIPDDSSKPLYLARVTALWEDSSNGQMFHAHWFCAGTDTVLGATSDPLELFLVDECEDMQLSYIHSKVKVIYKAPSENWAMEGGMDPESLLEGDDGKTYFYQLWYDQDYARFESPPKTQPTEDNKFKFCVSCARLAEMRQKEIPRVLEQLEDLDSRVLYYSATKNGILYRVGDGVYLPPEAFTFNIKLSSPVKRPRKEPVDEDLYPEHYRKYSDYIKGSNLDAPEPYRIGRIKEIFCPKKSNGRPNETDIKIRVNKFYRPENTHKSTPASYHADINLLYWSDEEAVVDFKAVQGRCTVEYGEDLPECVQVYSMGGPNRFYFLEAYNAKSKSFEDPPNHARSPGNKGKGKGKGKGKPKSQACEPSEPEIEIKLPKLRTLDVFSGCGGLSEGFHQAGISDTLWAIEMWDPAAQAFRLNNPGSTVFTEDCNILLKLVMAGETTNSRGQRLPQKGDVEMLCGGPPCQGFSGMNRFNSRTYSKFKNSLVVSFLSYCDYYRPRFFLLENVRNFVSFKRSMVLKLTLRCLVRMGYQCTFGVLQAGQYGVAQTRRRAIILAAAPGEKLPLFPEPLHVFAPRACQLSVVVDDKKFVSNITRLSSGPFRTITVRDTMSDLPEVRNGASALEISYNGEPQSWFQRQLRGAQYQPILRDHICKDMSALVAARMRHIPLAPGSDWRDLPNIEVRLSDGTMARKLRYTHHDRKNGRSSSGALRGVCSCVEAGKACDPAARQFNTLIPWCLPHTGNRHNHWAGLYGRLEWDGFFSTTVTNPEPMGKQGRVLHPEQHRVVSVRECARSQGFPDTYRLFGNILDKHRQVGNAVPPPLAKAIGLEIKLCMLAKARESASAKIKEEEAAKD
Beacon interf DR: spectral interference with molecular beacon fluorescence, dose response, artefact control for DNMT1 inhibitor project, biochemical, fluorescent molecular beacon | IC50, µM | AID 602382, 2012 | 200 tested, under 10 active | shares compounds with DNMT1 inh | spectral interference counter-screen; call rule not given here
DNMT1 inh conf: DNMT1 methyltransferase inhibitor retest, confirmation, biochemical, molecular beacon, fluorescence, single concentration. inhibition, % at 10 µM. actives 8% (n = 2,300). AID 602385, 2012. shares compounds with DNMT1 inh. DNMT1 molecular beacon HinP1I cleavage;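 active means average inhibition of at least 30% in the single-concentration confirmation test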
DNMT1 interf: counter-screen for DNMT1 inhibitors: spectral interference | shares compounds with DNMT1 inh | DNMT1 molecular beacon spectral interference counterscreen, fluorescence 485/520 | activation (fluorescence interference), % at 10 µM | actives 1% (n = 2,300) | AID 602387;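 active means activation of at least 30% at 10 µM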;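 further: DNMT1 catalytic domain with a HinP1I cleavage step and a FAM/dabcyl DNA beacon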
Hits are given with their value; i = inactive; nt = no result given. Compounds with a hit are over-represented: about 2.3% of the library has one in this group of screens.

SMILES	STEP block	LMPTP block	NadD block	SUMO1-SIM PPI	Scp1 inh	DNMT1 inh	DNMT1 inh conf	DNMT1 interf	others
COc1ccccc1NC(=O)CCCC(=O)OCC(F)(F)C(F)F	i	i	i	i	i	i	nt	nt
CCOC(=O)[C@]12CCC=C1N(Cc1ccc3c(c1)OCO3)C(=O)[C@H](CC(=O)NCC1CCCCC1)C2	nt	i	i	i	nt	nt	nt	nt
CC(C)(C)n1nc2c(c1NC(=O)COc1ccc(Cl)cc1)CS(=O)(=O)C2	i	i	i	i	i	i	nt	nt
COC(=O)c1c(N)[nH]c(C(=O)c2ccccc2)c1-c1ccc(Br)cc1	nt	i	i	i	nt	nt	nt	nt
CCCCCOc1ccc(C(=O)CCC(=O)NC(C)c2ccc(S(N)(=O)=O)cc2)cc1 (configuration not stated)	i	i	i	i	i	75	i	i
O=C(NCCN1CCOCC1)C1CCCN(S(=O)(=O)c2ccc(F)cc2)C1 (configuration not stated)	i	i	i	i	i	i	nt	nt
CCOC(=O)c1c(NC(=O)C2=COCCO2)sc2c1CCN(C(=O)OC)C2	i	i	i	i	i	i	nt	nt
Cc1[nH][nH]c(=O)c1C(c1ccc(-c2ccccc2C(=O)O)o1)c1c(C)[nH][nH]c1=O	i	i	i	i	i	75	i	i
O=C(O)c1ccc2nc(-c3ccco3)c(-c3ccco3)nc2c1	i	i	i	39.6	i	99.7	i	i
CSC1=NSC2=NC(=O)/C(=C/c3coc4ccc(O)cc4c3=O)C(=N)N12	i	i	i	41.7	i	82.3	i	i
COc1ccc(N(C(=O)Cn2nnc(-c3ccccc3F)n2)C(C(=O)NCC2CCCO2)c2ccc(Cl)cc2)cc1 (configuration not stated)	i	i	i	i	i	53.3	i	i
CC(OC(=O)CCN=C1NS(=O)(=O)c2ccccc21)C(=O)c1ccccc1 (configuration not stated)	i	i	i	i	i	72.2	i	i
N#CCCN(C(=O)c1cc2c(s1)-c1ccccc1S(=O)(=O)C2)c1ccccc1	i	i	i	i	i	i	nt	nt
CCn1c(CC(=O)Nc2ccccc2F)nnc1SCC(=O)N1CCN(c2ccccc2)CC1	i	i	i	i	i	76.9	i	i
COc1ccc(/C=N/n2c(C)nc3c([nH]c4ccccc43)c2=O)cc1CN1CCCC(C)(C)C1	i	i	i	i	i	54	i	i
COC(=O)/C=c1/sc2nc3ccccc3n2c1=O	i	i	i	i	i	i	nt	nt
COC(=O)c1sc(N2C(=O)C(O)=C(C(=O)c3ccc(C)o3)C2c2cccs2)nc1C (configuration not stated)	i	i	i	i	i	i	nt	nt
Nc1ccc(N(c2ccccc2)c2ccc(N)cc2)cc1	i	i	i	i	i	62	i	i
O=[N+]([O-])c1ccc2c([N+](=O)[O-])ccc3c2c1CC3	i	i	i	i	nt	73	i	i
CC(C)c1onc(C(=O)NC(C)c2ccccc2)c1[N+](=O)[O-] (configuration not stated)	i	i	i	i	i	92	i	i
CNC(=O)CSc1nnc(SCCC(=O)O)s1	i	i	i	i	i	73	i	i
O=C(N=Nc1c(O)[nH]c2ccccc12)c1cccc(S(=O)(=O)N2CCCCC2)c1	i	i	i	i	i	i	nt	nt
CC(C)(C)c1ccc(OCC(=O)Nc2ccc(-c3nc4cccnc4o3)cc2)cc1	i	i	i	i	i	55	i	i
COc1ccc(C(=O)CSc2nnc(-c3ccco3)c(-c3ccco3)n2)cc1	i	i	i	i	87	76	i	i
COc1cccc(NC(=O)CSc2nnc(-c3ccco3)c(-c3ccco3)n2)c1	i	i	i	i	66	87	i	i
SMILES	STEP block	LMPTP block	NadD block	SUMO1-SIM PPI	Scp1 inh	DNMT1 inh	DNMT1 inh conf	DNMT1 interf	others
Cc1ccc2oc(-c3ccc(C)c(NC(=O)Cc4cccs4)c3)nc2c1	i	i	i	i	i	51.9	i	i
Cc1nc2nc3c(c(=O)n2[nH]1)CCC3	i	i	i	i	i	i	nt	nt
Clc1ccc2c(N/N=C/c3ccc(Br)cc3)ccnc2c1	i	i	i	i	i	66	i	i
Cc1cc(O)cc2c1C(=O)/C(=C/c1ccco1)O2	i	i	i	i	i	65	i	i
c1ccc(C2Nc3cccc4cccc(c34)N2)cc1	i	i	i	i	i	i	nt	nt
CC(=O)Nc1cc(-c2ccccc2N(C)C)cn2c(-c3ccc(S(C)(=O)=O)cc3)cnc12	i	i	i	i	nt	189.0	i	i
c1ccc(-n2cnc3ccccc32)nc1	i	i	i	i	i	i	nt	nt
O=C(NCc1ccccc1C(F)(F)F)c1cccc2c1C(=O)c1ccc(N3CCOCC3)cc1S2(=O)=O	i	i	i	i	i	62	i	i
O=C(N/N=C/c1cc(Cl)ccc1O)c1ccc(Br)cc1	91.1	71.8	i	i	98.2	81.3	i	i
O=C(O)/C=C/c1cn(-c2ccccc2)nc1-c1cc2ccccc2oc1=O	i	i	i	i	i	i	nt	nt
O=Cc1cn(-c2ccccc2)nc1-c1cc2c(ccc3ccccc32)oc1=O	i	i	i	i	i	53	i	i
CCN1C(c2ccccc2)=C(c2ccccc2)S/C1=C\C=C1/SC(=S)N(C)C1=O	i	i	i	i	i	i	nt	nt
COc1ccc(CCn2c(C)cc(C(=O)COC(=O)c3cnccn3)c2C)cc1	i	i	i	i	i	i	nt	nt
COc1cccc(CNc2nc3cc(-c4cccc(C(F)(F)F)c4)sc3c(=O)n2C)c1	i	i	i	i	nt	i	nt	nt
Cc1cc(NC(=O)c2cncc(Br)c2)ccc1NC(=O)c1cc2ccccc2o1	i	i	i	i	i	75	i	i
COc1ccc(S(=O)(=O)N2CCCCC2)cc1NC(=O)c1cnc(C)cn1	i	i	i	i	i	i	nt	nt
CC1CC(NC(=O)N(C)C)N(C)C(=O)N1 (configuration not stated)	i	i	i	i	i	66.3	i	i
COc1ccc(CN2C(=O)CN(S(C)(=O)=O)CC2(C)C(=O)Nc2c(C)cccc2C)cc1OC (configuration not stated)	nt	i	nt	i	nt	nt	nt	nt
